Published values collected from several papers.
Each line is one published result; the experiments were not run side by side.
Target: Leukocyte tyrosine kinase receptor (LTK, Homo sapiens, UniProt P29376)

`Cc1cnc(NC2CCOCC2)nc1-n1cnc(C(=O)NC(CN)c2cc(F)cc(Cl)c2)c1` (stereo not shown) has a remaining activity of 103% (enzyme activity, inhibitor, radiometric; 1 µM).
With `CCCS(=O)(=O)Nc1ccc(F)c(C(=O)c2c[nH]c3ncc(-c4ccc(Cl)cc4)cc23)c1F` the inhibition was under 10% (enzyme activity, inhibitor; 1 µM).
The remaining binding of `O=C(O)[C@H]1[C@H](Cn2nnc3ccccc3c2=O)CC[C@@H]1C(=O)c1ccc(OCCC2CCOCC2)cc1` is reported as 100% (cell-free assay, competition with immobilised ligand; 1 µM).
For `COc1cc(Cl)c(C(=O)N[C@@H](CN[C@H]2CC[C@@H](N)CC2)Cc2ccc(C#N)cc2)cc1-c1ccc(CN[C@H](C)c2ccc(C)cc2)o1`, the remaining activity was 94% (enzyme activity, inhibitor; 1 µM).
The remaining binding of `COCCOc1nc(-c2ccc(Cl)nc2)nc2c1CN(C(=O)c1ncn3ccccc13)CC2` is reported as 100% (cell-free assay, competition with immobilised ligand; 0.1 µM).
`Cc1sc(C(=O)NC2COC2)cc1-n1cc(NC(=O)Nc2c(F)cccc2Cl)cn1` has a remaining activity of 114% (enzyme activity, inhibitor; 10 µM).
For `Cc1noc([C@H]2C[C@@H](c3ccc(C(F)(F)F)cc3)CN(C(=O)N3CCS(=O)(=O)C3)C2)n1`, the remaining binding was 100% (cell-free assay, competition with immobilised ligand; 1 µM).
With `O=C(Nc1cnn(-c2csc(C(=O)NC3COC3)c2)c1)Nc1c(F)cccc1Cl` the remaining activity was 92.2% (enzyme activity, inhibitor; 5 µM).
For `Cc1ccc(NC(=O)c2ccc(C)c(C(F)(F)F)c2)cc1C#Cc1nn(C2CCC(O)CC2)c2ncnc(N)c12` (stereo not shown), the remaining signal was 73% (cell-free assay; 10 µM).
`Cc1ccc(C(=O)Nc2ccc(CN3CCN(C)CC3)c(C(F)(F)F)c2)cc1C#Cc1cnc2cccnn12` gave a remaining signal of 82% (cell-free assay; 23.5 nM).
`CC(C)(O)[C@H]1CC[C@H](Nc2ccc3ncc(-c4cccc(C(F)(F)F)c4)n3n2)CC1` gave a remaining activity of 70.5% (enzyme activity, inhibitor; 1 µM).
For `Cc1cc(NC(=O)c2cccc3cc(-c4cccc5[nH]nc(N)c45)ccc23)ccc1F`, the activity vs control was 96% (enzyme activity, inhibitor; 0.1 µM).
`Nc1ncnc2occ(-c3ccc(NC(=O)Nc4cc(C(F)(F)F)ccc4F)cc3)c12` has a remaining activity of 1.6% (enzyme activity, inhibitor; 20 µM).
The inhibition of `CC/C(=N\NC(=O)NCc1cccc(O)c1)c1ccc(O)c(C)c1O` is reported as -1.4% (enzyme activity, inhibitor; 0.1 µM).
For `Cc1ccc(C(=O)NCc2ccsc2)cc1C#Cc1cn(C(C)C)c2ncnc(N)c12`, the activity vs control was 95% (enzyme activity, inhibitor; 1 µM).
With `COc1cc2ncnc(Nc3ccc(Oc4ccccc4)c(C)c3C)c2cc1OC` the inhibition was -2% (enzyme activity, inhibitor; 1 µM).
`O=C(Nc1cnc(Oc2ccc(F)cc2)nc1)N1CCc2ncccc2[C@@H]1c1ccc(F)cc1` gave a remaining binding of 93% (cell-free assay, competition with immobilised ligand; 1 µM).
The inhibition of `COc1cc2ncnc(Nc3ccc(Oc4ccccc4)cc3C)c2cc1OC` is reported as -5% (enzyme activity, inhibitor; 1 µM).
`COc1cc2nccc(Oc3ccc(NC(=O)c4c5n(n(-c6ccc(F)cc6)c4=O)CCCC5)cc3)c2cc1OC` gave an inhibition of -10% (enzyme activity, inhibitor; 0.1 µM).
